{"source": "ChEMBL document CHEMBL1177719", "about": "(J Med Chem, 2010)", "key": {"[1]": {"molecular_target": "T1, Prostaglandin G/H synthase 1 (Ovis aries) (UniProt P05979)", "T1 sequence (whole entry)": "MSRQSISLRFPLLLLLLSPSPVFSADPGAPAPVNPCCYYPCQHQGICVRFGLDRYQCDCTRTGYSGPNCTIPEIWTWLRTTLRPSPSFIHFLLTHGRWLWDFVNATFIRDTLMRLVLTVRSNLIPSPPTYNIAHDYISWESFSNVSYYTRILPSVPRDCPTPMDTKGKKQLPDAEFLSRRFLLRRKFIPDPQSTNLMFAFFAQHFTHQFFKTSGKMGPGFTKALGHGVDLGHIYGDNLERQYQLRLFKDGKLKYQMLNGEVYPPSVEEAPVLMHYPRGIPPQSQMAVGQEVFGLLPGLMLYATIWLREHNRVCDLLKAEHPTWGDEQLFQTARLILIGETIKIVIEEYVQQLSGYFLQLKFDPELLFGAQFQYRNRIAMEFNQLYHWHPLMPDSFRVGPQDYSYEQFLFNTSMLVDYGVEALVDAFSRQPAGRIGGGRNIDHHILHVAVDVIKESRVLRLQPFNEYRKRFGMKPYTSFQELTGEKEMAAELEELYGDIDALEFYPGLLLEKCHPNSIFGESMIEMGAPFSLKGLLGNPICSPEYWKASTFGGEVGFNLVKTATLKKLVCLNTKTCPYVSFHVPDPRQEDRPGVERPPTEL", "experiment": "Inhibition of sheep seminal vesicles COX1 assessed as PGE2 production at 34 uM after 10 mins by ELISA relative to control", "how_it_was_run": "(§1)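 Sheep seminal vesicle COX-1; reaction started with arachidonic acid, 10 min at room temperature, stopped with 27.8 μM indomethacin. PGE₂ quantified by competitive ELISA (PGE₂-acetylcholinesterase tracer, Ellman's reagent, 412 nm) against a PGE₂ standard curve. Result as % of solvent control; IC₅₀ from dose-response curves.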"}, "[2]": {"molecular_target": "NAD(P)H dehydrogenase [quinone] 1 (Mus musculus) (UniProt Q64669)", "sequence (Q64669 whole entry)": "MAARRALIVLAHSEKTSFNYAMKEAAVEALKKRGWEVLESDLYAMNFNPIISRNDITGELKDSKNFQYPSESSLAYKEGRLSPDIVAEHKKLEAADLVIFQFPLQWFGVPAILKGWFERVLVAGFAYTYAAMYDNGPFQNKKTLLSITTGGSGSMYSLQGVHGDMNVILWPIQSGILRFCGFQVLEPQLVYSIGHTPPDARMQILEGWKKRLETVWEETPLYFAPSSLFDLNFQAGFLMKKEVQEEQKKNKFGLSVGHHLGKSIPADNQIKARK", "experiment": "Induction of quinone reductase 1 in mouse Hepa 1c1c7 cells assessed as drug level required to double enzyme activity by MTT assay"}, "[3]": {"test_system": "HEK293", "experiment": "Cytotoxicity against human HEK293 cells at 34 uM", "format": "cell-based", "settings": "hek293, 34 µM"}, "[4]": {"molecular_target": "T2, Prostaglandin G/H synthase 2 (Homo sapiens, UniProt P35354)", "T2 sequence (P35354 whole entry)": "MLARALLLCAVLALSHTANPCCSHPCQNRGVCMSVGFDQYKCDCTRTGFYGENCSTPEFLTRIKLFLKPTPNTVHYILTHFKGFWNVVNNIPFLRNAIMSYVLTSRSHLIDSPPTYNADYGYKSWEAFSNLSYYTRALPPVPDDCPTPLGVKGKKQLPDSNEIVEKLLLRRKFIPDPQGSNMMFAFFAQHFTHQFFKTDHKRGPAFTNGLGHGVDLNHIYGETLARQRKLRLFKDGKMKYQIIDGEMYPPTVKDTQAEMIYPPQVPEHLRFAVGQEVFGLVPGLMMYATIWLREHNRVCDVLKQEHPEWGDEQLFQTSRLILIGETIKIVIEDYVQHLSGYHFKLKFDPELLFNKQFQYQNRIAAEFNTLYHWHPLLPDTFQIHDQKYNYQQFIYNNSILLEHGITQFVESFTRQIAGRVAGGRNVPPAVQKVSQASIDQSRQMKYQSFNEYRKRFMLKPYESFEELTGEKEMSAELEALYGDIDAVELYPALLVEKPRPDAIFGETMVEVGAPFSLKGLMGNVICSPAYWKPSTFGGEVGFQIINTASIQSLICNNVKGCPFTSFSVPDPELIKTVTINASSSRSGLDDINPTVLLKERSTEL", "experiment": "Inhibition of human recombinant COX2 assessed as PGE2 production after 10 mins by ELISA"}, "[5]": {"experiment": "Antioxidant activity assessed as nitric oxide scavenging activity at 60 uM", "format": "functional", "how_it_was_run": "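Compounds diluted tenfold in PBS and incubated with sodium nitroprusside (final compound 60 μM, SNP 5 mM) for 3 h at room temperature. Nitrite measured by Griess reagent, absorbance 540 nm. % inhibition given as average of triplicates ± standard deviation.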"}, "[6]": {"molecular_target": "T3, Prostaglandin G/H synthase 1 (Ovis aries, UniProt P05979)", "T3 sequence (P05979 whole entry)": "T1 sequence (whole entry)", "experiment": "Inhibition of sheep seminal vesicles COX1 assessed as PGE2 production after 10 mins by ELISA", "how_it_was_run": "as §1"}, "[7]": {"test_system": "RAW264.7", "experiment": "Inhibition of LPS-induced iNOS expression in mouse RAW264.7 cells at 34 uM treated 15 mins before LPS challenge measured after 18 hrs by Western blotting", "format": "functional, cell-based", "how_it_was_run": "(§2)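 RAW 264.7 cells pretreated 15 min with compound (34 μM), then LPS 1 μg/mL for 18 h. Lysates (30 μg protein) run on 8% SDS-PAGE and transferred to PVDF. Blocked in 5% milk/TBST, probed for iNOS and COX-2 with HRP secondary, ECL detection, β-actin internal control. Band density relative to LPS-treated control; duplicate experiments.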"}, "[8]": {"experiment": "Antioxidant activity assessed as DPPH scavenging activity at 340 uM after 30 mins", "format": "functional"}, "[9]": {"experiment": "Antioxidant activity assessed as DPPH scavenging activity after 30 mins", "format": "functional"}, "[10]": {"experiment": "Chemical stability assessed as degradation after 24 hrs by LC/MS/MS analysis", "format": "physicochemical", "how_it_was_run": "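Compound held 24 h at 37 °C in RPMI 1640 culture medium, the medium used for the MCF7 uptake work; remaining amount sampled at 0, 12 and 24 h as % of starting level; three runs.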"}, "[11]": {"test_system": "HL-60", "experiment": "Cell cycle arrest in human HL60 cells assessed as accumulation at sub-G1 phase at 34 uM after 24 hrs by flow cytometry", "format": "functional", "how_it_was_run": "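HL-60 cells (2 × 10⁵/well) exposed to samples for 24 h, then stained with NIM-DAPI nuclear isolation medium. Read by flow cytometry under UV excitation; percentage of cells in subG₁ taken from the DNA histogram.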"}, "[12]": {"experiment": "Inhibition of TNF-alpha-induced NF-kappaB activity expressed in HEK293 cells after 48 hrs by luciferase reporter gene assay", "format": "cell-based", "settings": "HEK293, 48 h"}, "[13]": {"test_system": "MCF7", "experiment": "Cellular uptake in human MCF7 cells assessed per millions cells at 50 uM after 24 hrs by LC/MS/MS analysis", "format": "ADME, cell-based", "settings": "mcf7, 24 h"}, "[14]": {"test_system": "RAW264.7", "experiment": "Inhibition of LPS-induced COX2 expression in mouse RAW264.7 cells at 34 uM treated 15 mins before LPS challenge measured after 18 hrs by Western blotting relative to control", "format": "functional", "how_it_was_run": "as §2"}}, "note": "Activity calls are given as the source filed them. The rule behind the calls is not given here.", "data": [{"smiles": "O=S(=O)([O-])Oc1cc(O)cc(/C=C/c2ccc(O)cc2)c1.[K+]", "values": [{"measurement": "inhibition", "setting": "[1]", "value": 74.3, "unit": "%"}, {"measurement": "CD", "setting": "[2]", "value": 2.6, "unit": "µM"}, {"measurement": "Activity", "setting": "[3]", "value": "Non-toxic"}, {"measurement": "IC50", "setting": "[4]", "value": 7.53, "unit": "µM"}, {"measurement": "Activity", "setting": "[5]", "value": 24.7, "unit": "%"}, {"measurement": "IC50", "setting": "[6]", "value": 3.6, "unit": "µM"}, {"measurement": "inhibition", "setting": "[7]", "value": "Active"}, {"measurement": "inhibition", "setting": "[8]", "value": 68, "unit": "%"}, {"measurement": "IC50", "setting": "[9]", "value": 219, "unit": "µM"}]}, {"smiles": "O=S(=O)([O-])Oc1ccc(/C=C/c2cc(O)cc(O)c2)cc1.[K+]", "values": [{"measurement": "inhibition", "setting": "[1]", "value": 63.2, "unit": "%"}, {"measurement": "CD", "setting": "[2]", "value": "> 6.9", "unit": "µM"}, {"measurement": "Activity", "setting": "[3]", "value": "Non-toxic"}, {"measurement": "IC50", "setting": "[4]", "value": 8.95, "unit": "µM"}, {"measurement": "Stability", "setting": "[10]", "value": "Stable"}, {"measurement": "Activity", "setting": "[5]", "value": 10.3, "unit": "%"}, {"measurement": "IC50", "setting": "[6]", "value": 5.55, "unit": "µM"}, {"measurement": "Activity", "setting": "[11]", "value": 2.22, "unit": "%"}, {"measurement": "inhibition", "setting": "[7]", "value": "Active"}, {"measurement": "IC50", "setting": "[12]", "value": 18.2, "unit": "µM"}, {"measurement": "inhibition", "setting": "[8]", "value": 42.8, "unit": "%"}]}, {"smiles": "O=S(=O)([O-])Oc1cc(/C=C/c2ccc(O)cc2)cc(OS(=O)(=O)[O-])c1.[K+].[K+]", "values": [{"measurement": "inhibition", "setting": "[1]", "value": 30.9, "unit": "%"}, {"measurement": "CD", "setting": "[2]", "value": "> 10.1", "unit": "µM"}, {"measurement": "Activity", "setting": "[3]", "value": "Non-toxic"}, {"measurement": "Drug uptake", "setting": "[13]", "value": "Active"}, {"measurement": "fold change (FC)", "setting": "[14]", "value": 0.76}, {"measurement": "Activity", "setting": "[5]", "value": 1.2, "unit": "%"}, {"measurement": "inhibition", "setting": "[8]", "value": 14.5, "unit": "%"}]}, {"smiles": "O=S(=O)([O-])Oc1ccc(/C=C/c2cc(OS(=O)(=O)[O-])cc(OS(=O)(=O)[O-])c2)cc1.[K+].[K+].[K+]", "values": [{"measurement": "inhibition", "setting": "[1]", "value": 37.8, "unit": "%"}, {"measurement": "CD", "setting": "[2]", "value": "> 11.7", "unit": "µM"}, {"measurement": "Activity", "setting": "[3]", "value": "Non-toxic"}, {"measurement": "fold change (FC)", "setting": "[14]", "value": 0.69}, {"measurement": "Activity", "setting": "[5]", "value": 1.6, "unit": "%"}, {"measurement": "inhibition", "setting": "[8]", "value": 0.4, "unit": "%"}]}]}
